# Assays:
# [1] = tested on: Canis familiaris; test: Bronchodilator activity in dog assessed as degree of inhibition of carbachol or histamine-induced bronchoconstriction at 5 mg/kg, iv relative to control; format: functional; details: Canis lupus familiaris
# Outline: (§1)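 Anesthetized dogs, trachea cannulated with a nonbreathing valve. Bronchoconstriction induced by iv carbachol (2–4 μg/kg) or histamine diphosphate (20–50 μg/kg) in separate animals, and airway pressure recorded by transducer. Drug stocks were made fresh in distilled water, diluted in saline and kept on ice. Read-out was percent inhibition of control constriction, averaged over at least three dogs per dose at the higher dose. Carbachol and histamine data were combined.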
# [2] = tested on: Canis familiaris; test: Bronchodilator activity in dog assessed as time of inhibition of carbachol or histamine-induced bronchoconstriction at 5 mg/kg, iv relative to control; format: functional, Canis lupus familiaris
# Outline: (§2)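 Anesthetized dogs with an airway cannula and a nonbreathing valve. Bronchoconstriction was induced by iv carbachol (2–4 μg/kg) or histamine diphosphate (20–50 μg/kg) and read as change in airway pressure by transducer. Each compound was tested against both agonists in different dogs, and the results were combined and averaged. Effect is % inhibition of control constriction, with at least three dogs per dose. Drugs were dissolved fresh in distilled water, diluted in saline and kept on ice.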
# [3] = tested on: Canis familiaris; test: Bronchodilator activity in dog assessed as time of inhibition of carbachol or histamine-induced bronchoconstriction at 200 to 400 mg/kg, id relative to control; format: functional, Canis lupus familiaris; details: dose mg/kg 200-400; route intraduodenal
# Outline: (§3)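 Dog airway model: anesthetized, cannulated via a nonbreathing valve, with airway pressure changes recorded after iv carbachol (2–4 μg/kg) or histamine diphosphate (20–50 μg/kg) challenge, each agonist in different animals. Compounds were given iv, intraduodenally or intratracheally from fresh aqueous stocks diluted in saline. Duration (h) of inhibition of induced bronchoconstriction was followed, and the two agonist datasets were pooled.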
# [4] = tested on: Canis familiaris; test: Bronchodilator activity in dog assessed as degree of inhibition of carbachol or histamine-induced bronchoconstriction at 400 to 800 mg/kg, it relative to control; format: functional, Canis lupus familiaris; details: dose mg/kg 400-800; route endotracheal; outline: as §1
# [5] = tested on: Canis familiaris; test: Cardiotoxicity in spontaneously respiring dog assessed as time of increase in heart rate at 4 to 8 mg/kg, iv relative to control; format: toxicity, organism-based, Canis lupus familiaris; set-up: dose 4-8 mg/kg, route intravenous; details: in vivo
# Outline: (§4)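 Anesthetized, spontaneously respiring dogs. Heart rate was taken from a lead II EKG, and blood pressure from the right femoral artery by transducer. The increase in heart rate (beats/min) was scored on a graded scale with more than 4 dogs per dose, and its duration was recorded. Drugs were dissolved fresh in distilled water, diluted in physiological saline and kept on ice.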
# [6] = tested on: Canis familiaris; test: Bronchodilator activity in dog assessed as degree of inhibition of carbachol or histamine-induced bronchoconstriction at 200 to 400 mg/kg, id relative to control; format: functional, Canis lupus familiaris; details: dose mg/kg 200-400; route intraduodenal; outline: as §1
# [7] = tested on: Canis familiaris; test: Cardiotoxicity in spontaneously respiring dog assessed as time of increase in heart rate at 200 to 400 mg/kg, id relative to control; format: toxicity, organism-based, Canis lupus familiaris; set-up: dose 200-400 mg/kg, route intraduodenal; details: in vivo, other; outline: as §4
# [8] = tested on: Canis familiaris; test: Bronchodilator activity in dog assessed as time of inhibition of carbachol or histamine-induced bronchoconstriction at 400 to 800 mg/kg, it relative to control; format: functional, Canis lupus familiaris; details: dose mg/kg 400-800; route endotracheal; outline: as §3
# [9] = tested on: Canis familiaris; test: Cardiotoxicity in spontaneously respiring dog assessed as degree of increase in heart rate at 4 to 8 mg/kg, iv relative to control; format: toxicity, organism-based, Canis lupus familiaris; set-up: dose 4-8 mg/kg, route intravenous; details: in vivo; outline: as §4
# [10] = tested on: Canis familiaris; test: Bronchodilator activity in dog assessed as time of inhibition of carbachol or histamine-induced bronchoconstriction at 4 to 8 mg/kg, iv relative to control; format: functional, Canis lupus familiaris; details: dose mg/kg 4-8; outline: as §3
# [11] = tested on: Canis familiaris; test: Cardiotoxicity in spontaneously respiring dog assessed as degree of increase in heart rate at 200 to 400 mg/kg, id relative to control; format: toxicity, organism-based, Canis lupus familiaris; set-up: dose 200-400 mg/kg, route intraduodenal; details: in vivo, other; outline: as §4
# [12] = tested on: Canis familiaris; test: Bronchodilator activity in dog assessed as degree of inhibition of carbachol or histamine-induced bronchoconstriction at 4 to 8 mg/kg, iv relative to control; format: functional, Canis lupus familiaris; details: dose mg/kg 4-8; outline: as §1
# [13] = tested on: Canis familiaris; test: Bronchodilator activity in dog assessed as degree of inhibition of carbachol or histamine-induced bronchoconstriction at 5 to 10 mg/kg, iv relative to control; format: functional, Canis lupus familiaris; details: dose mg/kg 5-10; outline: as §1
# [14] = tested on: Canis familiaris; test: Bronchodilator activity in dog assessed as time of inhibition of carbachol or histamine-induced bronchoconstriction at 5 to 10 mg/kg, iv relative to control; format: functional, Canis lupus familiaris; details: dose mg/kg 5-10; outline: as §2
# [15] = tested on: Canis familiaris; test: Bronchodilator activity in dog assessed as degree of inhibition of carbachol or histamine-induced bronchoconstriction at 100 to 200 mg/kg, iv relative to control; format: functional, Canis lupus familiaris; details: dose mg/kg 100-200; outline: as §1
# [16] = tested on: Canis familiaris; test: Bronchodilator activity in dog assessed as degree of inhibition of carbachol or histamine-induced bronchoconstriction at 300 to 1200 mg/kg, it relative to control; format: functional, Canis lupus familiaris; details: dose mg/kg 300-1200; route endotracheal; outline: as §1
# [17] = tested on: Canis familiaris; test: Bronchodilator activity in dog assessed as time of inhibition of carbachol or histamine-induced bronchoconstriction at 100 to 200 mg/kg, iv relative to control; format: functional, Canis lupus familiaris; details: dose mg/kg 100-200; outline: as §3
# [18] = tested on: Canis familiaris; test: Cardiotoxicity in spontaneously respiring dog assessed as degree of increase in heart rate at 100 to 200 mg/kg, iv relative to control; format: toxicity, organism-based, Canis lupus familiaris; set-up: dose 100-200 mg/kg, route intravenous; details: in vivo; outline: as §4
# [19] = tested on: Canis familiaris; test: Bronchodilator activity in dog assessed as time of inhibition of carbachol or histamine-induced bronchoconstriction at 300 to 1200 mg/kg, it relative to control; format: functional, Canis lupus familiaris; details: dose mg/kg 300-1200; route endotracheal; outline: as §3
# [20] = tested on: Canis familiaris; test: Bronchodilator activity in dog assessed as degree of inhibition of carbachol or histamine-induced bronchoconstriction at 25 to 100 mg/kg, iv relative to control; format: functional, Canis lupus familiaris; details: dose mg/kg 25-100; outline: as §1
# [21] = tested on: Canis familiaris; test: Bronchodilator activity in dog assessed as time of inhibition of carbachol or histamine-induced bronchoconstriction at 25 to 100 mg/kg, iv relative to control; format: functional, Canis lupus familiaris; details: dose mg/kg 25-100; outline: as §3
# [22] = tested on: Canis familiaris; test: Bronchodilator activity in dog assessed as degree of inhibition of carbachol or histamine-induced bronchoconstriction at 25 to 50 mg/kg, iv relative to control; format: functional, Canis lupus familiaris; details: dose mg/kg 25-50; outline: as §1
# [23] = tested on: Canis familiaris; test: Bronchodilator activity in dog assessed as time of inhibition of carbachol or histamine-induced bronchoconstriction at 25 to 50 mg/kg, iv relative to control; format: functional, Canis lupus familiaris; details: dose mg/kg 25-50; outline: as §3
# [24] = tested on: Canis familiaris; test: Bronchodilator activity in dog assessed as degree of inhibition of carbachol or histamine-induced bronchoconstriction at 520 to 1040 mg/kg, it relative to control; format: functional, Canis lupus familiaris; details: dose mg/kg 520-1040; route endotracheal; outline: as §1
# [25] = tested on: Canis familiaris; test: Bronchodilator activity in dog assessed as time of inhibition of carbachol or histamine-induced bronchoconstriction at 520 to 1040 mg/kg, it relative to control; format: functional, Canis lupus familiaris; details: dose mg/kg 520-1040; route endotracheal; outline: as §2
smiles,measurement,setting,value
CC(C)C(=O)Oc1ccc([C@@H](O)CNC(C)(C)C)cc1OC(=O)C(C)C.Cl,inhibition in vivo at 5 mg/kg,[1],20%
same,Time,[2],<0.5 h
CC(C)CC(=O)Oc1ccc([C@@H](O)CNC(C)(C)C)cc1OC(=O)CC(C)C.Cl,Time,[3],3 h
same,inhibition (INH),[4],>70%
same,Time,[5],< 1 h
same,inhibition (INH),[6],45%
same,Time,[7],< 3 h
same,Time,[8],<2 h
same,Activity,[9],20 beats/min
same,Time,[10],<2 h
same,Activity,[11],40 beats/min
same,inhibition (INH),[12],>70%
CCC(C)C(=O)Oc1ccc([C@@H](O)CNC(C)(C)C)cc1OC(=O)C(C)CC.Cl (some centres not stated),inhibition (INH),[13],45%
same,Time,[14],<1 h
CCCC(C)(C)C(=O)Oc1ccc([C@@H](O)CNC(C)(C)C)cc1OC(=O)C(C)(C)CCC.CS(=O)(=O)O,inhibition (INH),[13],45%
same,Time,[14],<1 h
CS(=O)(=O)O.Cc1ccccc1C(=O)Oc1ccc([C@@H](O)CNC(C)(C)C)cc1OC(=O)c1ccccc1C,inhibition (INH),[15],20%
same,inhibition (INH),[16],20%
same,Time,[17],<4 h
same,Activity,[18],20%
same,Time,[19],<3 h
COc1ccc(CC(=O)Oc2ccc([C@@H](O)CNC(C)(C)C)cc2OC(=O)Cc2ccc(OC)cc2)cc1.Cl,inhibition (INH),[20],>70%
same,Time,[21],2 h
CS(=O)(=O)O.Cc1ccc(C(=O)Oc2ccc([C@@H](O)CNC(C)(C)C)cc2OC(=O)c2ccccc2)cc1,inhibition (INH),[22],>70%
same,Time,[23],2 h
same,inhibition (INH),[24],45%
same,Time,[25],2 h

# — ChEMBL document CHEMBL3272249, “Esters of N-tert-butylarterenol. Long-acting new bronchodilators with reduced cardiac effects” (J Med Chem, 1976)
